Data on 2 molecules can be found in ChEMBL document CHEMBL4330109, “Parallel synthesis of a bis-triazoles library as psammaplin A analogues: A new wave of antibiofilm compounds?” (Bioorg Med Chem Lett, 2019).

What is called pEC50 is the EC50 on a negative log10 scale, so that one unit is a factor of ten.

Series [1] has as its system Pseudoalteromonas ulvae. As to the kind of experiment: Anti-biofilm activity against Pseudoalteromonas ulvae TC14 assessed as bacterial adhesion at 200 uM incubated for 15 hrs at 20 degC by Syto 61 dye based fluorescence assay relative to control. The series is classed as functional. In outline:
(§1)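 Biofilm formation (adhesion) of the marine strains was measured with the Syto 61 fluorophore, using a method adapted from Leroy et al. Compounds were first screened at 200 µM, and the value is % adhesion at that concentration. EC50 values were derived from the same assay.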

In series [2] the test system is Pseudoalteromonas lipolytica. As to the kind of experiment: Anti-biofilm activity against Pseudoalteromonas lipolytica TC8 assessed as bacterial adhesion at 200 uM incubated for 15 hrs at 20 degC by Syto 61 dye based fluorimetric assay relative to control. It is filed as functional. In outline: as §1
Series [3] concerns Paracoccus sp. Description: Anti-biofilm activity against Paracoccus sp. 4M6 assessed as bacterial adhesion at 200 uM incubated for 15 hrs at 20 degC by Syto 61 dye based fluorimetric assay relative to control. The series is classed as functional. The procedure, abridged: as §1
The test system of series [4] is Pseudoalteromonas ulvae. As to the kind of experiment: Anti-biofilm activity against Pseudoalteromonas ulvae TC14 assessed as inhibition of bacterial adhesion incubated for 15 hrs at 20 degC by Syto 61 dye based fluorescence assay. The series is classed as functional, organism-based. Conditions: Pseudoalteromonas ulvae, TC14, 15 h. The procedure, abridged:
as §1

Series [5] relates to Pseudoalteromonas lipolytica. Description: Anti-biofilm activity against Pseudoalteromonas lipolytica TC8 assessed as inhibition of bacterial adhesion incubated for 15 hrs at 20 degC by Syto 61 dye based fluorimetric assay. The series is classed as functional, organism-based. The conditions noted are these: Pseudoalteromonas lipolytica, TC8, 15 h. The procedure, abridged:
as §1

The test system of series [6] is Paracoccus sp. As to the kind of experiment: Anti-biofilm activity against Paracoccus sp. 4M6 assessed as inhibition of bacterial adhesion incubated for 15 hrs at 20 degC by Syto 61 dye based fluorimetric assay. It is filed as functional, organism-based. The conditions noted are these: Paracoccus sp. (in: a-proteobacteria), 4M6, 15 h. The procedure, abridged: as §1

In series [7] the test system is Pseudoalteromonas ulvae. As to the kind of experiment: Growth inhibition of Pseudoalteromonas ulvae TC14 at 100 uM measured every hr for 6 hrs by turbidimetric method. It is filed as organism-based. Conditions: in vivo. In outline:
(§2)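 Bacterial growth of TC14, TC8 and 4M6 was followed with test compounds at 100 µM. Ampicillin at 5 µM served as the reference antibiotic.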

The test system of series [8] is Pseudoalteromonas lipolytica. Description: Growth inhibition of Pseudoalteromonas lipolytica TC8 at 100 uM measured every hr for 6 hrs by turbidimetric method. It is filed as organism-based. The conditions noted are these: in vivo. In outline: as §2
The test system of series [9] is Paracoccus sp. Description: Growth inhibition of Paracoccus sp. 4M6 at 100 uM measured every hr for 6 hrs by turbidimetric method. The series is classed as organism-based. The conditions noted are these: in vivo. In outline:
as §2

Series [10] concerns Pseudoalteromonas ulvae. Description: Effect on cell viability of Pseudoalteromonas ulvae TC14 at 5 uM measured after 6 hrs by resazurin dye based fluorescence assay. The series is classed as organism-based. The procedure, abridged:
(§3)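 Viability was scored with resazurin, following the same protocol as the Syto 61 antiadhesion assay. Compounds were tested at 5, 10, 20, 50, 100 and 200 µM on each strain, and the 5 and 100 µM points are the ones reported.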
(Alamar Blue is a resazurin reagent that responds to reducing activity.)

In series [11] the test system is Pseudoalteromonas lipolytica. As to the kind of experiment: Effect on cell viability of Pseudoalteromonas lipolytica TC8 at 5 uM measured after 6 hrs by resazurin dye based fluorescence assay. It is filed as organism-based. In outline: as §3
The subject of series [12] is Paracoccus sp. As to the kind of experiment: Effect on cell viability of Paracoccus sp. 4M6 at 5 uM measured after 6 hrs by resazurin dye based fluorescence assay. It is filed as organism-based. In outline:
as §3

Series [13] deals with Pseudoalteromonas ulvae. As to the kind of experiment: Effect on cell viability of Pseudoalteromonas ulvae TC14 at 100 uM measured after 6 hrs by resazurin dye based fluorescence assay. The series is classed as organism-based. In outline:
as §3

The test system of series [14] is Pseudoalteromonas lipolytica. Description: Effect on cell viability of Pseudoalteromonas lipolytica TC8 at 100 uM measured after 6 hrs by resazurin dye based fluorescence assay. The series is classed as organism-based. In outline:
as §3

For series [15], the system named is Paracoccus sp. Description: Effect on cell viability of Paracoccus sp. 4M6 at 100 uM measured after 6 hrs by resazurin dye based fluorescence assay. The series is classed as organism-based. The procedure, abridged:
as §3

The test system of series [16] is Pseudoalteromonas ulvae. As to the kind of experiment: Growth inhibition of Pseudoalteromonas ulvae TC14 at 5 uM measured every hr for 6 hrs by turbidimetric method. It is filed as organism-based. Conditions: in vivo. In outline: as §2
Series [17] relates to Pseudoalteromonas lipolytica. As to the kind of experiment: Growth inhibition of Pseudoalteromonas lipolytica TC8 at 5 uM measured every hr for 6 hrs by turbidimetric method. The series is classed as organism-based. The conditions noted are these: in vivo. In outline: as §2
The test system of series [18] is Paracoccus sp. As to the kind of experiment: Growth inhibition of Paracoccus sp. 4M6 at 5 uM measured every hr for 6 hrs by turbidimetric method. It is filed as organism-based. Conditions: in vivo. In outline: as §2

pEC50: −log10 of the molar value.

On to `CN(C)CCCOc1ccc(CCn2cc(-c3ccc(-c4cn(CCc5ccc(OCCCN(C)C)c(Br)c5)nn4)cc3)nn2)cc1Br`, for which the Activity is 0.6% in [1]; 5.3% in [2]; 5.1% in series [3]; “Non-Toxic” in series [10]; “Non-Toxic” in [11]; “Non-Toxic” in series [12]. Moreover, the Activity result in [13], in series [14] and in series [15] was “Toxic” each time. Besides, the figures for the pEC50 in series [4], in series [5] and in [6] were 6.40, 4.82 and 5.46, respectively. Further, the “growth inhibition (GI)” value in series [7], in [8] and in series [9] was “Toxic” throughout.

Consider `CC1(C)S[C@@H]2[C@H](NC(=O)[C@H](N)c3ccccc3)C(=O)N2[C@H]1C(=O)O` [AMPICILLIN], for which the “growth inhibition (GI)” value in [16], in series [17] and in [18] was “Toxic” each time. Besides, the Activity result in series [10], in series [11] and in series [12] was “Toxic” in each case.
